Results from ChEMBL document CHEMBL4257555, “Small molecule cores demonstrate non-competitive inhibition of lactate dehydrogenase” (Medchemcomm, 2018).

Key:
[1] = molecular target: T1, L-lactate dehydrogenase B chain (Sus scrofa, UniProt P00336); test: Inhibition of porcine heart LDH using pyruvate as substrate and NADH as cofactor measured after 2 hrs by stopped-flow spectrometric method
Summary of the method: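 Stopped-flow assay of pig heart LDH (5 nN) with 100 μM NADH and 300 μM pyruvate in 100 mM sodium phosphate pH 7.2 at 37 °C, after 2 h inhibitor preincubation at 4 °C. A340 initial rates averaged over five shots and normalised to uninhibited activity. EC50 from a four-parameter fit with min, max, EC50 and Hill coefficient refined.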

[2] = molecular target: T1, L-lactate dehydrogenase B chain; test: Non-competitive inhibition of porcine heart LDH using varying levels of pyruvate as substrate and NADH as cofactor measured after 2 hrs by double reciprocal lineweaver-burk plot analysis

T1 sequence (P00336 whole entry): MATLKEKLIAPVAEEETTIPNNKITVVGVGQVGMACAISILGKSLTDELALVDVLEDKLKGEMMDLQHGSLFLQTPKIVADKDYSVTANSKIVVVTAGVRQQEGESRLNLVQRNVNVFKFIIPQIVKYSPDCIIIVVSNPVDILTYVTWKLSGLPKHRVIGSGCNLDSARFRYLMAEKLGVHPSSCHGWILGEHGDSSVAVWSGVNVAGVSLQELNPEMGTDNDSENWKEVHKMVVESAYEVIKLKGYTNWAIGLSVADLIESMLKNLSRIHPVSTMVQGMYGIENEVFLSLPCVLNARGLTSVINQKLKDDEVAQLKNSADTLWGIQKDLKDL

EC50 [1] [µM] | Ki [2] [µM] | Structure (SMILES)
712 | 355 | NC(=O)c1cc(O)cc(O)c1
78 | 498 | CC(=O)Nc1cccc(O)c1 [METACETAMOL]
